Assay [1] concerns the target Kappa-type opioid receptor (Homo sapiens, UniProt P41145). The experiment in a line: Displacement of [3H]U69,593 from human KOR expressed in HEK293 cells after 90 mins by liquid scintillation counting. Format: cell-based. A digest of the protocol:
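Membranes from HEK-293 cells expressing human KOR incubated 90 min at 25 °C in 100 mM Tris-HCl with 0.3% BSA, with [3H]U69,593 at 2 nM. Nonspecific binding defined with 10 μM U50,488. Filtered on polyethylenimine-presoaked GF/C filters, washed with ice-cold 50 mM Tris-HCl pH 7.4, then scintillation counted. Run in triplicate, ≥3 experiments. Ki from IC50 by Cheng–Prusoff.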

The target in assay [2] is T1, Mu-type opioid receptor (Homo sapiens, UniProt P35372). The experiment in a line: biochemical.
Assay [3] concerns the target Delta-type opioid receptor (Homo sapiens, UniProt P41143). The experiment in a line: Displacement of [3H]diprenorphine from human DOR expressed in HEK293 cells after 90 mins by liquid scintillation counting. It counts as cell-based.
The target in assay [4] is T1, Mu-type opioid receptor. Format: functional, cell-based, HEK293.
Assay [5] deals with T1, Mu-type opioid receptor. The assay is described as follows: Partial agonist activity at human MOR expressed in HEK293 cells assessed as inhibition of forskolin-induced cAMP accumulation after 15 mins by cAMP EIA. It counts as functional, cell-based. A digest of the protocol:
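Whole HEK-293 cells stably expressing MOR, grown in MEM/10% FBS and plated at 85–95% confluence. Cells washed, placed in serum-free medium with 0.5 mM IBMX, and given 10 μM forskolin ± compound (0.01 nM–100 μM) for 15 min at 37 °C. Lysed in 0.1 N HCl; cAMP in supernatant measured by EIA. Triplicates averaged for IC50 and Emax (% vehicle), 5–6 independent experiments.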

The results in this text go back to ChEMBL document CHEMBL2177066, “Opioid activity profiles of oversimplified peptides lacking in the protonable N-terminus” (J Med Chem, 2012).

Where a SMILES comes first, the peptide text is derived from it. [ ]: non-standard residue; d: D form.

Kappa-type opioid receptor, sequence (P41145 whole entry): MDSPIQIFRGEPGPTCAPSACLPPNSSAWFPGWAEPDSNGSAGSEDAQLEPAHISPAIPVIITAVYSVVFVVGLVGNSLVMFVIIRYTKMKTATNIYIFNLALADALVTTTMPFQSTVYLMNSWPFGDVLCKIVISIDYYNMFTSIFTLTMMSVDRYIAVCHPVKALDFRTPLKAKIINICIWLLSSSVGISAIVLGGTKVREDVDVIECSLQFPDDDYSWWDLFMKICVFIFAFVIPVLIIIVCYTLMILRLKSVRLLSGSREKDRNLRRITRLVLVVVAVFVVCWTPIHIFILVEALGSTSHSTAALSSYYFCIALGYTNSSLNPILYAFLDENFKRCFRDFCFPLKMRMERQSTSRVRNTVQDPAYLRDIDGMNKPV
Delta-type opioid receptor, sequence (P41143 whole entry): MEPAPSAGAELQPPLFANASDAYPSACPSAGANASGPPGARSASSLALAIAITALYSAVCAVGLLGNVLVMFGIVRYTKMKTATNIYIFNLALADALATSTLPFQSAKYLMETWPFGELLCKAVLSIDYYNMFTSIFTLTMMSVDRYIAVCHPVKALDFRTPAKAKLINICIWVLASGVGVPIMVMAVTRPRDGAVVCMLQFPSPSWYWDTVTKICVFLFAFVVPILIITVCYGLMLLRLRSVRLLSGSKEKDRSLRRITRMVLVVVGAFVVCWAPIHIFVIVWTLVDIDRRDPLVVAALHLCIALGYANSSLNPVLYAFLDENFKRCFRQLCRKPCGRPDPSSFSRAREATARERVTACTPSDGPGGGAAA
T1 sequence (P35372 whole entry): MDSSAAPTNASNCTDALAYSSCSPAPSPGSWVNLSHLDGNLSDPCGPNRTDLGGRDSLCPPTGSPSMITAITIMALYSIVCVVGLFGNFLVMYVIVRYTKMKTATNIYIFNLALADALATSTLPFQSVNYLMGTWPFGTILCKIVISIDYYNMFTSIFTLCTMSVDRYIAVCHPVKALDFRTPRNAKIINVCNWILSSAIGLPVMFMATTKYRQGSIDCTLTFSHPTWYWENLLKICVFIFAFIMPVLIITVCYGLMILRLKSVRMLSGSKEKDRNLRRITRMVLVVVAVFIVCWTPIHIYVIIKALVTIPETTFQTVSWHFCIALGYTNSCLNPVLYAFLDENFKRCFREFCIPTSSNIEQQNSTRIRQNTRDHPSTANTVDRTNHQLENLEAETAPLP

Take `CC(=O)N[C@H](CCCCN)C(=O)N[C@@H](Cc1ccccc1)C(N)=O`: the Ki (in assay [1]; on Mu-type opioid receptor [2]; in assay [3]) was > 100 µM throughout.
For the compound `CC(=O)N[C@H](CCCCN)C(=O)N[C@@H](Cc1ccccc1)C(=O)NCC(N)=O`, the Ki (in assay [1]; on Mu-type opioid receptor [2]; in assay [3]) was > 100 µM each time.
In the case of `CC(=O)N[C@H](Cc1c[nH]c2ccccc12)C(=O)N[C@@H](Cc1ccccc1)C(N)=O` (Ac-[dW]-Phe-NH2), the IC50 against Mu-type opioid receptor [4] is > 100 µM. Also, the Ki was > 100 µM in assay [1], 0.0155 µM on Mu-type opioid receptor [2] and 0.024 µM in assay [3].
As for `CC(=O)N[C@@H](Cc1c[nH]c2ccccc12)C(=O)N[C@@H](Cc1ccccc1)C(=O)NCC(N)=O` (Ac-Trp-Phe-Gly-NH2), the results for the Ki (in assay [1]; on Mu-type opioid receptor [2]; in assay [3]) were 33 µM, 74 µM and 0.0121 µM, respectively.
On the same counts, the results for `CC(=O)N[C@H](Cc1cnc[nH]1)C(=O)N[C@@H](Cc1ccccc1)C(N)=O` are > 100 µM, > 100 µM and > 100 µM.
On the same counts, the results for `CC(=O)N[C@H](Cc1cnc[nH]1)C(=O)N[C@@H](Cc1ccccc1)C(=O)NCC(N)=O` are > 100 µM, > 100 µM and > 100 µM.
The compound `NC(=O)[C@H]1CC(=O)NCCC(=O)N[C@H](Cc2c[nH]c3ccccc23)C(=O)N[C@@H](Cc2ccccc2)C(=O)N1` showed an IC50 on Mu-type opioid receptor [4] of 0.037 µM. The Ki was > 100 µM in assay [1], 0.0059 µM at Mu-type opioid receptor [2] and > 100 µM in assay [3].
Regarding `CC(=O)N[C@H](CCCNC(=N)N)C(=O)N[C@@H](Cc1ccccc1)C(=O)NCC(N)=O`, the Ki (in assay [1]; on Mu-type opioid receptor [2]; in assay [3]) was > 100 µM in each case.
On to `CC(=O)N[C@H](CCCNC(=N)N)C(=O)N[C@@H](Cc1ccccc1)C(N)=O`, for which the Ki (in assay [1]; at Mu-type opioid receptor [2]; in assay [3]) was > 100 µM in each case.
For the compound `CC(=O)N[C@H](Cc1c[nH]c2ccccc12)C(=O)N[C@@H](Cc1ccccc1)C(=O)NCC(N)=O` (Ac-[dW]-Phe-Gly-NH2), the values for the Ki (in assay [1]; at Mu-type opioid receptor [2]; in assay [3]) were > 100 µM, 0.0056 µM and > 100 µM, respectively. Moreover, the half-inhibitory concentration (IC50) on Mu-type opioid receptor [5] was found to be 0.2 µM.
